Source: ChEMBL document CHEMBL1151773, “Synthesis and biological evaluation of amide derivatives of (5,6-dimethoxy-2,3-dihydro-1H-inden-1-yl)acetic acid as anti-inflammatory agents with reduced gastrointestinal ulcerogenecity” (Eur J Med Chem, 2008)

Assays:
Rattus norvegicus [1] = assay: Antipyretic activity in Wistar rat assessed as change in LPS-induced rectal temperature at 100 mg/kg, po administered 30 mins before LPS challenge after 1 hr; assay type: functional
Method in brief: (§1)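 Adult female Wistar rats, 170±20 g, fasted 24 h, dosed orally at 09:00; 30 min later E. coli 0111:B4 phenol-extracted LPS in apyrogenic saline given i.p. Rectal temperature by telethermometer probe just before and 1–7 h hourly after LPS; temperature index calculated from these readings. n = 6.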

Rattus norvegicus [2] = assay: Antiinflammatory activity in Wistar rat assessed as inhibition of carrageenan-induced hind paw edema volume at 100 mg/kg, po administered 60 mins before carrageenan challenge after 4 hrs relative to control; assay type: functional
Rattus norvegicus [3] = assay: Antiarthritic activity in Albino rat assessed as inhibition of Freund's complete adjuvant-induced paw volume at 100 mg/kg, po administered for 14 days daily once starting a day before adjuvant challenge measured on day 8; assay type: functional
Method in brief: (§2)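 Female albino rats, 160±10 g, six per group, dosed orally once daily for 14 days starting the day before 0.1 ml Freund's complete adjuvant into the right hind paw subplantar surface. Both hind paw volumes, measured up to a mark at the lateral malleolus, taken before and daily after adjuvant.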

Rattus norvegicus [4] = assay: Antipyretic activity in Wistar rat assessed as change in LPS-induced rectal temperature at 100 mg/kg, po administered 30 mins before LPS challenge after 4 hrs; assay type: functional; method in brief: as §1
Rattus norvegicus [5] = assay: Antipyretic activity in Wistar rat assessed as change in LPS-induced rectal temperature at 100 mg/kg, po administered 30 mins before LPS challenge after 5 hrs; assay type: functional; method in brief: as §1
Rattus norvegicus [6] = assay: Antipyretic activity in Wistar rat assessed as change in LPS-induced rectal temperature at 100 mg/kg, po administered 30 mins before LPS challenge after 7 hrs; assay type: functional; method in brief: as §1
Rattus norvegicus [7] = assay: Toxicity in Wistar rat assessed as mortality at up to 1000 mg/kg, po after 24 hrs; assay type: organism-based; parameters: dose 1000 mg/kg, route oral; conditions: in vivo
Rattus norvegicus [8] = assay: Gastrointestinal toxicity in Wistar rat assessed as ulcer index at 100 mg/kg, po after 14 days; assay type: organism-based; parameters: dose 100 mg/kg, route oral; conditions: in vivo, 336 h
Method in brief: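 Gastric mucosa examined for ulceration at post-mortem of female albino rats sacrificed at the end of the 14-day once-daily oral dosing in the Freund's adjuvant arthritis study; ulcer index scored per animal. Mean ± SEM, n = 6.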

Rattus norvegicus [9] = assay: Antiinflammatory activity in Wistar rat assessed as inhibition of carrageenan-induced hind paw edema volume at 100 mg/kg, po administered 60 mins before carrageenan challenge after 3 hrs relative to control; assay type: functional
Rattus norvegicus [10] = assay: Antiinflammatory activity in Wistar rat assessed as inhibition of carrageenan-induced hind paw edema volume at 100 mg/kg, po administered 60 mins before carrageenan challenge after 24 hrs relative to control; assay type: functional
Mus musculus = assay: Analgesic activity in Swiss albino mouse assessed as inhibition of acetic acid-induced writhing at 100 mg/kg, po administered 60 mins before acetic acid challenge after 5 to 15 mins relative to control; assay type: functional
Method in brief: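 Female Swiss albino mice, 20±5 g, fasted overnight with free water access, dosed orally; 1 h later injected i.p. with 1% v/v acetic acid at 0.1 ml/10 g. Writhes (full hind-limb extension) counted for 15 min, starting 5 min after injection; only animals giving 20 or more writhes used. % inhibition = 100(1−Wt/Wc) vs control group mean; six animals per group.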

Rattus norvegicus [11] = assay: Antiinflammatory activity in Wistar rat assessed as inhibition of carrageenan-induced hind paw edema volume at 100 mg/kg, po administered 60 mins before carrageenan challenge after 6 hrs relative to control; assay type: functional
Rattus norvegicus [12] = assay: Antiarthritic activity in Albino rat assessed as inhibition of Freund's complete adjuvant-induced paw volume at 100 mg/kg, po administered for 14 days daily once starting a day before adjuvant challenge measured on day 13; assay type: functional; method in brief: as §2
Rattus norvegicus [13] = assay: Antipyretic activity in Wistar rat assessed as change in LPS-induced rectal temperature at 100 mg/kg, po administered 30 mins before LPS challenge after 3 hrs; assay type: functional; method in brief: as §1
Rattus norvegicus [14] = assay: Antiinflammatory activity in po dosed Wistar rat assessed as inhibition of carrageenan-induced hind paw edema volume administered 60 mins before carrageenan challenge; assay type: functional
Rattus norvegicus [15] = assay: Antiarthritic activity in Freund's complete adjuvant challenged Albino rat model assessed as change in body weight at 100 mg/kg, po administered for 14 days daily once starting a day before adjuvant challenge; assay type: functional; conditions: 336 h, read-out: INH
Rattus norvegicus [16] = assay: Antiinflammatory activity in Wistar rat assessed as inhibition of carrageenan-induced hind paw edema volume at 100 mg/kg, po administered 60 mins before carrageenan challenge after 1 hr relative to control; assay type: functional
Rattus norvegicus [17] = assay: Antiarthritic activity in Albino rat assessed as inhibition of Freund's complete adjuvant-induced paw volume at 100 mg/kg, po administered for 14 days daily once starting a day before adjuvant challenge measured on day 3; assay type: functional; method in brief: as §2
Rattus norvegicus [18] = assay: Antiinflammatory activity in Wistar rat assessed as inhibition of carrageenan-induced hind paw edema volume at 100 mg/kg, po administered 60 mins before carrageenan challenge after 2 hrs relative to control; assay type: functional
Rattus norvegicus [19] = assay: Antipyretic activity in Wistar rat assessed as change in LPS-induced rectal temperature at 100 mg/kg, po administered 30 mins before LPS challenge after 2 hrs; assay type: functional; method in brief: as §1
Rattus norvegicus [20] = assay: Gastrointestinal toxicity in Wistar rat assessed as ulcer index at 100 mg/kg, po after 6 hrs; assay type: organism-based; parameters: dose 100 mg/kg, route oral; conditions: in vivo
Method in brief: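 Female Wistar rats, 175±25 g, fasted 24 h, dosed orally once; sacrificed 6 h later by cervical dislocation. Stomach opened along greater curvature, saline-washed, mucosa inspected with a hand lens. Lesions graded I (edema/hyperemia/petechiae), II (hemorrhagic lesions with small erosions), III (deep ulcers); UI = nI + 2nII + 3nIII. Mean ± SEM, n = 6.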

Rattus norvegicus [21] = assay: Antipyretic activity in Wistar rat assessed as change in LPS-induced rectal temperature at 100 mg/kg, po administered 30 mins before LPS challenge after 6 hrs; assay type: functional; method in brief: as §1

With COc1cc2c(cc1OC)C(CC(=O)NC1CCCCC1)CC2 (configuration not stated) the Activity (Rattus norvegicus [1]) was -0.33 °C, the inhibition in vivo at 100 mg/kg (Rattus norvegicus [2]) was 50% and the inhibition in vivo at 100 mg/kg (Rattus norvegicus [3]) was 31.8%. The Activity (Rattus norvegicus [4]) was 0.05 °C, the Activity (Rattus norvegicus [5]) was 0.51 °C and the Activity (Rattus norvegicus [6]) was 0.43 °C. For the same compound, the Activity (Rattus norvegicus [7]) was “Non-toxic”, the UI (Rattus norvegicus [8]) was 0 and the inhibition in vivo at 100 mg/kg (Rattus norvegicus [9]) was 49.3%. The inhibition in vivo at 100 mg/kg (Rattus norvegicus [10]) was 53.3%, the inhibition in vivo at 100 mg/kg (Mus musculus) was 44.7% and the inhibition in vivo at 100 mg/kg (Rattus norvegicus [11]) was 48.1%. The inhibition in vivo at 100 mg/kg (Rattus norvegicus [12]) was 33.3%, the Activity (Rattus norvegicus [13]) was -0.67 °C and the ED30 (Rattus norvegicus [14]) was 20 mg/kg. It also gave an inhibition in vivo at 100 mg/kg (Rattus norvegicus [15]) of 6.84 g, an inhibition in vivo at 100 mg/kg (Rattus norvegicus [16]) of 50% and an inhibition in vivo at 100 mg/kg (Rattus norvegicus [17]) of 29%. For the same compound, the inhibition in vivo at 100 mg/kg (Rattus norvegicus [18]) was 56%, the Activity (Rattus norvegicus [19]) was -1.26 °C and the UI (Rattus norvegicus [20]) was 0. It also gave an Activity (Rattus norvegicus [21]) of 0.45 °C.
